Calls of active or inactive are those of the source.
Key:
Escherichia coli [1] = experiment: Potentiation of pleuromutilin-induced antibiotic activity against Escherichia coli ATCC 25922 assessed as MIC fold reduction at 8 ug/ml after 18 hrs by microbroth dilution method; assay type: functional; details: dose 8 µg/ml
Escherichia coli [2] = experiment: Antibacterial activity against Escherichia coli ATCC 25922 assessed as reduction in bacterial growth after 18 hrs in presence of cefiderocol by microbroth dilution method; assay type: functional
In short: (§1)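 Checkerboard in Mueller-Hinton broth: cefiderocol 2-fold diluted on one axis, adjuvant 2-fold on the other. Overnight cultures were adjusted to 0.5 McFarland in saline, diluted 1:50 in MHB, and inoculated at about 5 × 10^5 CFU/mL. Incubation was 18 h at 37 °C. Turbidity was read visually and confirmed at 590 nm. FIC index = FIC of antibiotic + FIC of adjuvant; ≤0.5 synergy, >4 antagonism.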

Pseudomonas aeruginosa [3] = experiment: Antibacterial activity against MDR clinical isolate Pseudomonas aeruginosa PA86052 assessed as potentiation of cefiderocol antibacterial activity by measuring FIC index after 18 hrs by microbroth dilution method; assay type: functional
In short: (§2)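 Checkerboard in MHB (iron-replete, not iron-depleted CAMHB). Cefiderocol was 2-fold serially diluted along one axis and the adjuvant along the other. Inoculum was 0.5 McFarland diluted 1:50, about 5 × 10^5 CFU/mL final. Incubation was 18 h at 37 °C, with turbidity read visually and confirmed at 590 nm. FIC was the MIC in combination over the MIC alone for each agent, and the FIC index was their sum. Cut-offs were ≤0.5 synergy, >0.5–4 additive, >4 antagonism.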

Enterococcus faecium = experiment: Antibacterial activity against Enterococcus faecium ATCC 27270 assessed as reduction in bacterial growth after 18 hrs by microbroth dilution method; assay type: functional
In short: (§3)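 CLSI microbroth dilution in MHB. Overnight cultures were adjusted to 0.5 McFarland in saline, diluted 1:50, and inoculated at about 5 × 10^5 CFU/mL. Agents were 2-fold serially diluted and incubated 18 h at 37 °C. MIC is the lowest concentration without visible turbidity, confirmed by absorbance at 590 nm. Medium with and without cells served as controls.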

Pseudomonas aeruginosa [4] = experiment: Potentiation of ceftolozane-induced antibiotic activity against MDR clinical isolate Pseudomonas aeruginosa PA259 assessed as MIC fold reduction at 8 ug/ml after 18 hrs by microbroth dilution method; assay type: functional, organism-based; details: dose 8.0 µg/ml
In short: (§4)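 Adjuvant held at a fixed 8 μg/mL while the antibiotic was 2-fold serially diluted in Mueller-Hinton broth (MHB), per CLSI microbroth dilution. Overnight cultures were adjusted in saline to 0.5 McFarland, then diluted 1:50 in MHB to about 5 × 10^5 CFU/mL final, and incubated 18 h at 37 °C. MIC was the lowest concentration with no visible turbidity, confirmed at 590 nm. Fold potentiation = MIC alone / MIC with adjuvant.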

Pseudomonas aeruginosa [5] = experiment: Antibacterial activity against MDR clinical isolate Pseudomonas aeruginosa PA108590 assessed as potentiation of cefiderocol antibacterial activity by measuring FIC index after 18 hrs by microbroth dilution method; assay type: functional; in short: as §2
Pseudomonas aeruginosa [6] = experiment: Potentiation of moxifloxacin-induced antibiotic activity against Pseudomonas aeruginosa PAO1 assessed as MIC fold reduction at 8 ug/ml after 18 hrs by microbroth dilution method; assay type: functional; details: dose 8 µg/ml
Pseudomonas aeruginosa [7] = experiment: Potentiation of ceftolozane-induced antibiotic activity against […] Pseudomonas aeruginosa PAO1 assessed as MIC fold reduction at 8 ug/ml after 18 hrs by microbroth dilution method; assay type: functional, organism-based; details: dose 8.0 µg/ml; in short: as §4
Pseudomonas aeruginosa [8] = experiment: Potentiation of moxifloxacin-induced antibiotic activity against Pseudomonas aeruginosa PA264 assessed as MIC fold reduction in ID-CAMHB condition at 8 ug/ml after 18 hrs by microbroth dilution method; assay type: functional, organism-based; details: dose 8.0 µg/ml
Pseudomonas aeruginosa [9] = experiment: Antibacterial activity against colistin-resistant clinical isolate Pseudomonas aeruginosa PA101243 assessed as reduction in bacterial growth by measuring FIC index after 18 hrs by microbroth dilution method; assay type: functional; in short: as §2
Pseudomonas aeruginosa [10] = experiment: Potentiation of ciprofloxacin-induced antibiotic activity against Pseudomonas aeruginosa PAO1 assessed as MIC fold reduction at 8 ug/ml after 18 hrs by microbroth dilution method; assay type: functional; details: dose 8 µg/ml; in short: as §4
Enterococcus faecalis = experiment: Antibacterial activity against Enterococcus faecalis ATCC 29212 assessed as reduction in bacterial growth after 18 hrs by microbroth dilution method; assay type: functional; in short: as §3
Enterobacter cloacae = experiment: Antibacterial activity against Enterobacter cloacae 121187 assessed as reduction in bacterial growth after 18 hrs by microbroth dilution method; assay type: functional; in short: as §3
Acinetobacter baumannii [11] = experiment: Antibacterial activity against Acinetobacter baumannii AB92247 assessed as reduction in bacterial growth after 18 hrs in presence of cefiderocol by microbroth dilution method; assay type: functional; in short: as §1
Pseudomonas aeruginosa [12] = experiment: Potentiation of cefiderocol-induced antibiotic activity against MDR clinical isolate Pseudomonas aeruginosa PA259 assessed as MIC fold reduction at 8 ug/ml after 18 hrs by microbroth dilution method; details: dose 8 µg/ml
Pseudomonas aeruginosa [13] = experiment: Potentiation of cefiderocol-induced antibiotic activity against […] Pseudomonas aeruginosa PAO1 assessed as MIC fold reduction at 8 ug/ml after 18 hrs by microbroth dilution method; assay type: functional, organism-based; details: dose 8.0 µg/ml
In short: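 Initial screen in MHB using a fixed 8 μg mL−1 of adjuvant combined with each antibiotic under 2-fold dilution. Broth microdilution used about 5 × 10^5 CFU/mL at 37 °C for 18 h, with visible turbidity read and confirmed at 590 nm. Fold-potentiation = antibiotic MIC alone ÷ antibiotic MIC with adjuvant.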

Klebsiella pneumoniae [14] = experiment: Antibacterial activity against Klebsiella pneumoniae KP113250 assessed as potentiation of cefiderocol antibacterial activity by measuring FIC after 18 hrs by microbroth dilution method; assay type: functional; in short: as §1
Acinetobacter baumannii [15] = experiment: Potentiation of tobramycin-induced antibiotic activity against Acinetobacter baumannii ATCC 17978 assessed as MIC fold reduction at 8 ug/ml after 18 hrs by microbroth dilution method; assay type: functional; details: dose 8 µg/ml
Pseudomonas aeruginosa [16] = experiment: Potentiation of chloamphenicol-induced antibiotic activity against Pseudomonas aeruginosa PAO1 assessed as MIC fold reduction at 8 ug/ml after 18 hrs by microbroth dilution method; assay type: functional; details: dose 8 µg/ml; in short: as §4
Pseudomonas aeruginosa [17] = experiment: Antibacterial activity against MDR clinical isolate Pseudomonas aeruginosa PA264 assessed as reduction in bacterial growth after 18 hrs in presence of cefiderocol by microbroth dilution method; assay type: functional
In short: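 Checkerboard in MHB. Cefiderocol was 2-fold serially diluted along one axis and the adjuvant along the other. Inoculum was prepared from 0.5 McFarland saline suspensions diluted 1:50 in MHB, giving about 5 × 10^5 CFU/mL final. Plates ran 18 h at 37 °C, with turbidity confirmed at 590 nm. FIC = combination MIC ÷ MIC alone for each agent, and FIC index = sum of both. Interpretation: ≤0.5 synergy, >0.5–4 additive, >4 antagonism.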

Pseudomonas aeruginosa [18] = experiment: Potentiation of erythromycin-induced antibiotic activity against Pseudomonas aeruginosa PAO1 assessed as MIC fold reduction at 8 ug/ml after 18 hrs by microbroth dilution method; assay type: functional; details: dose 8 µg/ml; in short: as §4
Escherichia coli [19] = experiment: Potentiation of ciprofloxacin-induced antibiotic activity against Escherichia coli ATCC 25922 assessed as MIC fold reduction at 8 ug/ml after 18 hrs by microbroth dilution method; assay type: functional; details: dose 8 µg/ml; in short: as §4
Pseudomonas aeruginosa [20] = experiment: Antibacterial activity against colistin-resistant clinical isolate Pseudomonas aeruginosa PA91433 assessed as potentiation of cefiderocol antibacterial activity by measuring FIC index after 18 hrs by microbroth dilution method; assay type: functional; in short: as §2
Klebsiella pneumoniae [21] = experiment: Antibacterial activity against Klebsiella pneumoniae KP113250 assessed as reduction in bacterial growth after 18 hrs in presence of cefiderocol by microbroth dilution method; assay type: functional; in short: as §1

NC[C@H]1O[C@H](O[C@H]2[C@H](OCCCCc3cn(-c4ccc(NC(=O)c5cc(Cl)ccc5O)cc4)nn3)[C@@H](O[C@H]3O[C@H](CO)[C@@H](O)[C@H](N)[C@H]3O)[C@H](N)C[C@@H]2N)[C@H](N)C[C@@H]1O
fold change (FC) (Escherichia coli [1]): 4 | MIC (Escherichia coli [2]): 0.25 µg/mL | FIC (Pseudomonas aeruginosa [3]): 1 | MIC (Enterococcus faecium): > 128 µg/mL | Activity (Pseudomonas aeruginosa [4]): Active | FIC (Pseudomonas aeruginosa [5]): 0.016 | fold change (FC) (Pseudomonas aeruginosa [6]): 4 | Activity (Pseudomonas aeruginosa [7]): Active | Activity (Pseudomonas aeruginosa [8]): Active | FIC (Pseudomonas aeruginosa [9]): 0.125 | fold change (FC) (Pseudomonas aeruginosa [10]): 4 | MIC (Enterococcus faecalis): > 128 µg/mL | MIC (Enterobacter cloacae): > 128 µg/mL | MIC (Acinetobacter baumannii [11]): 8 µg/mL | fold change (FC) (Pseudomonas aeruginosa [12]): 32 | Activity (Pseudomonas aeruginosa [13]): Active | FIC (Klebsiella pneumoniae [14]): 0.25 | fold change (FC) (Acinetobacter baumannii [15]): 4 | fold change (FC) (Pseudomonas aeruginosa [16]): 4 | MIC (Pseudomonas aeruginosa [17]): 0.125 µg/mL | fold change (FC) (Pseudomonas aeruginosa [18]): 4 | fold change (FC) (Escherichia coli [19]): 4 | FIC (Pseudomonas aeruginosa [20]): 0.016 | MIC (Klebsiella pneumoniae [21]): 4 µg/mL
